In general, ED50 refers to the midpoint of the dose-response relation. A low value points to greater potency.

In ChEMBL document CHEMBL1126015, “Heteroatom analogues of bemoradan: chemistry and cardiotonic activity of 1,4-benzothiazinylpyridazinones” (J Med Chem, 1992) one finds Change and ED50 data, which are given here for five compounds.

The test system of assay [1] is Canis familiaris. Briefly: Increase in cardiac force in dog at 75 ug/kg intravenous dose. It counts as functional, Canis lupus familiaris.
For assay [2], the species on record is Canis familiaris. Briefly: 50% increase in cardiac force in dog by id dose. The following applies: Canis lupus familiaris, Heart. It counts as functional. An outline of the steps: (§1)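 Anesthetized dogs; the value is the dose, given iv or intraduodenally, that raises cardiac force by 50%.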
Assay [3] has as its system Canis familiaris. Briefly: 50% increase in cardiac force in dog by intravenous dose. It counts as functional. The following applies: Canis lupus familiaris, Heart. An outline of the steps: as §1

For the compound `O=C1CCC(c2ccc3c(c2)SCC(=O)N3)=NN1`, in the assay with Canis familiaris [1], the Change is recorded as 62%.
For `CN1C(=O)CS(=O)(=O)c2cc(C3=NNC(=O)CC3)ccc21`, the Change in the assay with Canis familiaris [1] turned out to be 20%.
On the same count and under the same terms, next, `CN1C(=O)C[S+]([O-])c2cc(C3=NNC(=O)CC3)ccc21` (stereo unspecified): -3%; `CN1C(=O)CSc2cc(C3=NNC(=O)CC3)ccc21`: 38%.
`CC1CC(=O)NN=C1c1ccc2c(c1)OCC(=O)N2` (stereo unspecified) [BEMORADAN]: the ED50 turned out to be 0.01 mg/kg in the assay filed under Canis familiaris [2] and 5.4 µg/kg in the assay with Canis familiaris [3].
